# Laboratory results reported in ChEMBL document CHEMBL5036324 (J Med Chem, 2021).
# Active and inactive are the calls of the source. The rule behind the calls is not given here.
# Experiments:
# [1] = Acute toxicity in BALB/c mouse assessed as decrease in locomotor activity at 15 to 80 mg/kg, ip administered as single dose measured after 24 hrs; type: organism-based; conditions: in vivo, dose 15-80 mg/kg
# [2] = biological target: T1, TLR7 and TLR8 (Homo sapiens) (UniProt Q9NYK1+Q9NR97); assay: Agonist activity at human TLR7/8 expressed in human PBMC cells assessed as induction of TNF-alpha production at 0.1 to 32 ug/ml incubated for 12 hrs by multiplexed immunoassay; type: cell-based; conditions: filed as agonist, dose 0.1-32 µg/ml
# T1 sequence (Q9NR97 whole entry, looked up): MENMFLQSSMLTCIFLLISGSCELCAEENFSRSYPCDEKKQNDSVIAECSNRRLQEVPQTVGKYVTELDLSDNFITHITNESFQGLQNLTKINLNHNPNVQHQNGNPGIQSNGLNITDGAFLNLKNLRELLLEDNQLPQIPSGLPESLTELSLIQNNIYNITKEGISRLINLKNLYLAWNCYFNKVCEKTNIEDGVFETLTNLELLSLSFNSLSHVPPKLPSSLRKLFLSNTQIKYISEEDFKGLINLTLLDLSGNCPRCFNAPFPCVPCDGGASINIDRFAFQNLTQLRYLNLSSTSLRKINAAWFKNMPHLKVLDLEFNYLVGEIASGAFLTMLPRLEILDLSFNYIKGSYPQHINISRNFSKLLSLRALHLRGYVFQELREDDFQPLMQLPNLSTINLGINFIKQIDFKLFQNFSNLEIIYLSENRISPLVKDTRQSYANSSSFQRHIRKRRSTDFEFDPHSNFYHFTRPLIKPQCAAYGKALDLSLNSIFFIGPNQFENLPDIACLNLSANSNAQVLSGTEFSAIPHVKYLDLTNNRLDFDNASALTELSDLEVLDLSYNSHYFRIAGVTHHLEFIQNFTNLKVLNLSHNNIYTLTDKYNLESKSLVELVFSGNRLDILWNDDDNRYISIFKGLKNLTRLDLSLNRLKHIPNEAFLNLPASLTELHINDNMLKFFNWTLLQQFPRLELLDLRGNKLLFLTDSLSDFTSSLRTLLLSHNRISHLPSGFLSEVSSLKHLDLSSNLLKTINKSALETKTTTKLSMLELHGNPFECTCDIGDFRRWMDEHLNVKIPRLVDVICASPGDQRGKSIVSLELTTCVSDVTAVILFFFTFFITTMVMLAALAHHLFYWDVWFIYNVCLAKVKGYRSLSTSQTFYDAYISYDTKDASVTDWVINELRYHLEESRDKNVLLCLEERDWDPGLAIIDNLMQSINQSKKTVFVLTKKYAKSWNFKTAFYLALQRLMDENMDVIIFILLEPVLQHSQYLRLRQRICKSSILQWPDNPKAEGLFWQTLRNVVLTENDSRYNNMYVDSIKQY
# T1 sequence (Q9NYK1 whole entry, looked up): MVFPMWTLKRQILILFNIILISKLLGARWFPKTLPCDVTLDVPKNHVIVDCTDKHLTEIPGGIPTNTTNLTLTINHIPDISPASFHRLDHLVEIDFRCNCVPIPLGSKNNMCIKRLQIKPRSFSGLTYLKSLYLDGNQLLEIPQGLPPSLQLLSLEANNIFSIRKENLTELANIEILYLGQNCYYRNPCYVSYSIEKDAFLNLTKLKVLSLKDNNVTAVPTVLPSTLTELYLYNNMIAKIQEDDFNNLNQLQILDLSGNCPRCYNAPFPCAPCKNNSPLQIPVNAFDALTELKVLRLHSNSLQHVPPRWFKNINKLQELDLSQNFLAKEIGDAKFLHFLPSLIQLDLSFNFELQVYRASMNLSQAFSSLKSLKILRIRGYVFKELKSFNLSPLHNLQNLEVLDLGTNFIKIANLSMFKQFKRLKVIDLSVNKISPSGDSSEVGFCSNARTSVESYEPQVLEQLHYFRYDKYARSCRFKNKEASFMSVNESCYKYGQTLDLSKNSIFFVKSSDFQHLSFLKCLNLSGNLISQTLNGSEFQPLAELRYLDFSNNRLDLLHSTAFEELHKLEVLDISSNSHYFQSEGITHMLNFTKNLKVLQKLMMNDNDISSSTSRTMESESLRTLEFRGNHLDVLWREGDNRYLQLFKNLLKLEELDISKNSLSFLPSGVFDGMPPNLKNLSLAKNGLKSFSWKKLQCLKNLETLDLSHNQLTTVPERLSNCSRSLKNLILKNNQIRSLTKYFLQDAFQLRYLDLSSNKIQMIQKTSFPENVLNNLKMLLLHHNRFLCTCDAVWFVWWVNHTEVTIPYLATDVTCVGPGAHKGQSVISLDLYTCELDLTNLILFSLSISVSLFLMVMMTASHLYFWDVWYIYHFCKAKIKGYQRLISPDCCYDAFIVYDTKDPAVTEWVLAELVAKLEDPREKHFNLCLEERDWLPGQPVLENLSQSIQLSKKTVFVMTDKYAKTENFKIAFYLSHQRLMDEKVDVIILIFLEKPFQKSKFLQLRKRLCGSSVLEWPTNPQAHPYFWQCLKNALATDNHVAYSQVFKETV
# Procedure, shortened: (§1)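 Healthy-volunteer PBMCs from a single donor were isolated by Ficoll−Hypaque gradient and plated at 2.0 × 10⁶ cells/mL. They were stimulated for 12 h with escalating compound concentrations. Supernatants were assayed in duplicate on a 41-analyte magnetic bead cytokine/chemokine panel read by Luminex. EC_max is the concentration giving maximal cytokine induction.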
# [3] = biological target: T1, TLR7 and TLR8 (Homo sapiens); assay: Agonist activity at human TLR7/8 expressed in human PBMC cells assessed as induction of MIP-1alpha production at 0.1 to 32 ug/ml incubated for 12 hrs by multiplexed immunoassay; type: cell-based; conditions: filed as agonist, dose 0.1-32 µg/ml; procedure, shortened: as §1
# [4] = biological target: T1, TLR7 and TLR8 (Homo sapiens); assay: Agonist activity at human TLR7/8 expressed in human PBMC cells assessed as induction of INFgamma production at 0.1 to 32 ug/ml incubated for 12 hrs by multiplexed immunoassay; type: cell-based; conditions: filed as agonist, dose 0.1-32 µg/ml; procedure, shortened: as §1
# CT26 [5] = assay: Antitumor activity against mouse CT26 cells implanted in BALB/c mouse assessed as tumor growth delay at 25 ug, ip administered once per week and measured every 3 days for 23 days; type: functional, organism-based; conditions: dose 25.0 µg, time 23.0 day
# Procedure, shortened: (§2)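 Subcutaneous CT26 tumours were grown in BALB/c mice, with cells cultured in DMEM/10% FBS. At a mean tumour size of 100 mm³, mice were randomised (n = 5/group). Agonist was given ip once weekly; anti-PD-1 or IgG isotype was given ip at 200 μg twice weekly. Tumour volume (V = 1/2ab²) was measured every 3 days. Mice were euthanised at 2000 mm³.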
# [6] = biological target: T1, TLR7 and TLR8 (Homo sapiens); assay: Agonist activity at human TLR7/8 expressed in human PBMC cells assessed as induction of IL-12 production at 0.1 to 32 ug/ml incubated for 12 hrs by multiplexed immunoassay; type: cell-based; conditions: filed as agonist, dose 0.1-32 µg/ml; procedure, shortened: as §1
# [7] = Subacute toxicity in BALB/c mouse assessed as pathological changes in spleen at 15 mg/kg, ip administered as single dose by H and E staining based microscopic analysis; type: organism-based; conditions: in vivo
# Procedure, shortened: (§3)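 Subacute toxicity study in BALB/c mice given ip TLR7/8 agonist. Tissues from treated and control mice were examined by hematoxylin and eosin staining.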
# [8] = biological target: T1, TLR7 and TLR8 (Homo sapiens); assay: Agonist activity at human TLR7/8 expressed in human PBMC cells assessed as induction of IL-8 production at 0.1 to 32 ug/ml incubated for 12 hrs by multiplexed immunoassay; type: cell-based; conditions: filed as agonist, dose 0.1-32 µg/ml; procedure, shortened: as §1
# [9] = Subacute toxicity in BALB/c mouse assessed as pathological changes in lung at 15 mg/kg, ip administered as single dose by H and E staining based microscopic analysis; type: organism-based; conditions: in vivo; procedure, shortened: as §3
# [10] = biological target: T1, TLR7 and TLR8 (Homo sapiens); assay: Agonist activity at human TLR7/8 expressed in human PBMC cells assessed as induction of IFN-alpha2 production at 0.1 to 32 ug/ml incubated for 12 hrs by multiplexed immunoassay; type: cell-based; conditions: filed as agonist, dose 0.1-32 µg/ml; procedure, shortened: as §1
# [11] = biological target: T1, TLR7 and TLR8 (Homo sapiens); assay: Agonist activity at human TLR7/8 expressed in human PBMC cells assessed as induction of IL-1beta production by measuring concentration required to induce maximal response incubated for 12 hrs by multiplexed immunoassay; type: cell-based; conditions: filed as agonist; procedure, shortened: as §1
# CT26 [12] = assay: Antitumor activity against mouse CT26 cells implanted in BALB/c mouse assessed as fold increase in infiltration of CD11c+ in tumor cells at 25 ug, ip administered once a week for 23 days by flow cytometry analysis relative to R848; type: functional; conditions: dose 25 µg; time 23 day
# Procedure, shortened: (§4)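 CT26-bearing BALB/c mice (n = 5) were treated ip once weekly with agonist, alone or with anti-PD-1 (200 μg, twice weekly). Tumours were harvested 23 days after implantation, enzymatically and mechanically dissociated into single cells, and stained for surface markers plus intracellular FoxP3 after fixation/permeabilisation. Cells were gated within CD45⁺ for CD11c⁺ DCs, CD11b⁺F4/80⁺MHCII⁺ (M1), CD206⁺ (M2), CD3/CD4/CD8, and CD4⁺CD25⁺FoxP3⁺ Treg, then analysed by flow cytometry.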
# [13] = biological target: T1, TLR7 and TLR8 (Homo sapiens); assay: Agonist activity at human TLR7/8 expressed in human PBMC cells assessed as induction of G-CSF production by measuring concentration required to induce maximal response incubated for 12 hrs by multiplexed immunoassay; type: cell-based; conditions: filed as agonist; procedure, shortened: as §1
# hERG (KCNH2) = hERG (KCNH2) (Homo sapiens, UniProt Q12809); assay: Inhibition of hERG expressed in HEK293 cells at 3 uM relative to control; type: cell-based; conditions: HEK293 cells expressing hERG
# hERG (KCNH2), sequence (Q12809 whole entry): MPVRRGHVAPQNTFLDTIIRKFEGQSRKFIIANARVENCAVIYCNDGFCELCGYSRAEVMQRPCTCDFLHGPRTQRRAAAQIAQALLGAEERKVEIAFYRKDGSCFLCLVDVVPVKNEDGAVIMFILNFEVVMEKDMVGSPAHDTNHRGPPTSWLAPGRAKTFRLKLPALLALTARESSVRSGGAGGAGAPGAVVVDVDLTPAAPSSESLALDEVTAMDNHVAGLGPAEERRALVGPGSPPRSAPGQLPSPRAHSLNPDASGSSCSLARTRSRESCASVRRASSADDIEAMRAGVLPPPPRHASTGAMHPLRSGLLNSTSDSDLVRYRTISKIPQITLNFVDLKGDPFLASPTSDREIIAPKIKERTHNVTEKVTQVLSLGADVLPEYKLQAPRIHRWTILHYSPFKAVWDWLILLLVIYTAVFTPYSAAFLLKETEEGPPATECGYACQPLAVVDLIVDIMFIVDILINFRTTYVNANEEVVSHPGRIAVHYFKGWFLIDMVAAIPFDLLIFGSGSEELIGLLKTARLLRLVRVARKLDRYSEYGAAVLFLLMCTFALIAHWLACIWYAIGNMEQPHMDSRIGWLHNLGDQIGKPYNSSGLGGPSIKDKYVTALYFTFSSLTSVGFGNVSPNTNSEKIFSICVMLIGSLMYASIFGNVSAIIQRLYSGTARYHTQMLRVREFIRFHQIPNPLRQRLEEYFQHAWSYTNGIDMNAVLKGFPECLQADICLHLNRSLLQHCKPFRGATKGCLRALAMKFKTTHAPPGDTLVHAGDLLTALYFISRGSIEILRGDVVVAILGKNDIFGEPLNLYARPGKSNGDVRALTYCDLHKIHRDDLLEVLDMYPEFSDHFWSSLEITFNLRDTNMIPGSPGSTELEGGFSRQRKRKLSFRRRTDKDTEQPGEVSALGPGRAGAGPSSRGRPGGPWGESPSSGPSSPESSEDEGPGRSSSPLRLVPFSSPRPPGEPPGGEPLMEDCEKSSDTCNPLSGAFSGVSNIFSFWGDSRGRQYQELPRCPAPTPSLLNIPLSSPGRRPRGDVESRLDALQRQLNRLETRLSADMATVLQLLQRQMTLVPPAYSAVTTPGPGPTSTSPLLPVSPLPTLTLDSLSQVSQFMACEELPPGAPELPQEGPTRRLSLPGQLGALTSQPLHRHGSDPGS
# [14] = biological target: T1, TLR7 and TLR8 (Homo sapiens); assay: Agonist activity at human TLR7/8 expressed in human PBMC cells assessed as induction of IL-8 production by measuring concentration required to induce maximal response incubated for 12 hrs by multiplexed immunoassay; type: cell-based; conditions: filed as agonist; procedure, shortened: as §1
# [15] = biological target: T1, TLR7 and TLR8 (Homo sapiens); assay: Agonist activity at human TLR7/8 expressed in human PBMC cells assessed as induction of INF-gamma production by measuring concentration required to induce maximal response incubated for 12 hrs by multiplexed immunoassay; type: cell-based; conditions: filed as agonist; procedure, shortened: as §1
# [16] = biological target: T1, TLR7 and TLR8 (Homo sapiens); assay: Agonist activity at human TLR7/8 expressed in human PBMC cells assessed as induction of IP-10 production by measuring concentration required to induce maximal response incubated for 12 hrs by multiplexed immunoassay; type: cell-based; conditions: filed as agonist; procedure, shortened: as §1
# CT26 [17] = assay: Antitumor immunity against mouse CT26 cells implanted in BALB/c mouse assessed as increase in infiltration of CD8+ T cytotoxic lymphocytes at 25 ug, ip administered once a week for 23 days by flow cytometry analysis; type: functional, organism-based; conditions: dose 25.0 µg, time 23.0 day; procedure, shortened: as §4
# CT26 [18] = assay: Antitumor activity against mouse CT26 cells implanted in BALB/c mouse assessed as tumor growth inhibition at 25 ug, ip administered once a week and measured every 3 days for 23 days relative to control; type: functional; conditions: dose 25 µg; time 23 day; procedure, shortened: as §2
# [19] = Toxicity in BALB/c mouse implanted with mouse CT26 cells assessed as decrease in body weight at 0.9 g, ip administered on day 4; type: organism-based; conditions: in vivo
# Procedure, shortened: (§5)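 CT26 cells were grown in DMEM with 10% FBS at 37 °C, 5% CO2, and implanted subcutaneously in BALB/c mice. At a mean tumor volume of 100 mm³, mice were randomized (n = 5 per group). The TLR7/8 agonist was given ip at 25 μg once weekly, with or without anti-PD-1 antibody at 200 μg ip twice weekly. Body weight was tracked over time.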
# CT26 [20] = assay: Antitumor immunity against mouse CT26 cells implanted in BALB/c mouse assessed as increase in M1 to M2 like TAM ratio at 25 ug, ip administered once a week with anti-PD-1 antibodies for 23 days by flow cytometry analysis; type: functional, organism-based; conditions: dose 25.0 µg, time 23.0 day; procedure, shortened: as §4
# CT26 [21] = assay: Antitumor activity against mouse CT26 cells implanted in BALB/c mouse assessed as reduction in tumor size at 25 ug, ip administered once a week in presence of anti-PD-1 antibodies and measured every 3 days for 23 days; type: functional, organism-based; conditions: dose 25.0 µg, time 23.0 day; procedure, shortened: as §2
# [22] = Toxicity in BALB/c mouse implanted with mouse CT26 cells assessed as decrease in body weight at 1.2 g, ip administered on day 4 in combination with anti-PD-1 antibodies; type: organism-based; conditions: in vivo; procedure, shortened: as §5
# CT26 [23] = assay: Antitumor immunity against mouse CT26 cells implanted in BALB/c mouse assessed as increase in infiltration of CD8+ T cytotoxic lymphocytes at 25 ug, ip administered once a week with anti-PD-1 antibody for 23 days by flow cytometry analysis; type: functional, organism-based; conditions: dose 25.0 µg, time 23.0 day; procedure, shortened: as §4
smiles,measurement,setting,value
COCCNc1nc(N)nc2ccc(Cc3ccc(CN(C)C)cc3)nc12,Activity,[1],Non-Toxic
same,Activity,[2],Active
same,Activity,[3],Active
same,Activity,[4],Active
same,Activity,CT26 [5],Active
same,Activity,[6],Active
same,Activity,[7],Non-Toxic
same,Activity,[8],Active
same,Activity,[9],Non-Toxic
same,Activity,[10],Active
CCCCNc1nc(N)nc2ccc(Cc3ccc(CN(C)C)cc3)nc12,ECmax,[11],0.1 µg/mL
same,fold change (FC),CT26 [12],2
same,Activity,[1],Non-Toxic
same,ECmax,[13],0.1 µg/mL
same,inhibition at 3 µM,hERG (KCNH2),63.2%
same,ECmax,[14],0.1 µg/mL
same,ECmax,[15],0.1 µg/mL
same,ECmax,[16],0.1 µg/mL
same,Activity,[7],Non-Toxic
same,Activity,CT26 [17],Active
same,TGI,CT26 [18],>96.5%
same,Activity,[19],Toxic
same,Activity,CT26 [20],Active
same,Activity,CT26 [21],Active
same,Activity,[9],Non-Toxic
same,Activity,[22],Toxic
same,Activity,CT26 [23],Active
